High-throughput results: PubChem BioAssay, several laboratories
Sampled rows, rich in hits. Any-hit rate of the full collection: about 5.2%.
EBNA-1 inhibitor: EBNA-1 DNA-binding inhibitors, primary screen, biochemical, fluorescence polarization. 300,000 compounds, 0.34% hits. inhibition, % at 14.8 µM. AID 1950, 2009; in the data active means inhibition above about 28%
ZTA DNA inh: blocks Epstein-Barr virus ZTA, an EBNA-1 counter-screen; P03206; ZTA-DNA binding, fluorescence polarization; inhibition, % at 11 µM; 320,000 compounds, 0.15% hits; AID 2234; in the data active means inhibition above about 33%
Target sequence (P03206 whole entry, looked up): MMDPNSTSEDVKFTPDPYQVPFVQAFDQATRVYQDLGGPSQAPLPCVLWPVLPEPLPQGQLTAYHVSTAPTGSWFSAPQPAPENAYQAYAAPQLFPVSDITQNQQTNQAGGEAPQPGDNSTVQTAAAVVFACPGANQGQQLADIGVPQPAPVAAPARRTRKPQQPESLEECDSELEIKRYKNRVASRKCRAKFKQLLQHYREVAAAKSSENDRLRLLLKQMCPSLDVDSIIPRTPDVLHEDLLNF
HCV core dimer: inhibitors of HCV core protein dimerization, primary screen, biochemical, TR-FRET, high-throughput; inhibition, % at 5 µM; TR-FRET GST/Flag-core106 dimerization, 1536-well; 300,000 compounds, 0.33% hits;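 active means inhibition above the mean of all tested compounds plus 3 SD, set per screening campaign, cut at about 45% in these data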
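Assay system: GST-tagged and Flag-tagged HCV core protein residues 1-106 / Times: compound-protein-antibody incubation 4 h at 22.5 °C / Signal: time-resolved FRET, ex 340 nm, em 617 and 671 nm / Evaluation: % inhibition based on acceptor/donor emission ratio / Benchmarks: wells lacking GST-core106 and wells with excess unlabelled core106 / Repeats: singlicate, one well per compound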
HCV NS3 hel inh: inhibitors of HCV NS3 helicase, primary screen, biochemical, Cy5 molecular beacon fluorescence. 290,000 compounds, 0.56% hits. AID 1800, 2009. NS3 helicase DNA unwinding. inhibition, % at 10.9 µM. Hepatitis C virus NS3 helicase;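 active means inhibition above the mean of all tested compounds plus 3 SD, set per campaign, cut at about 35% in these data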;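 further: 0% = DMSO wells and 100% = thioflavine S control wells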
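System: Hepatitis C virus NS3 helicase domain fragment enzyme | Reagent: Annealed dual-labelled DNA beacon duplex, ATP-started | Compound dosing: 10.9 µM single point, 0.8% DMSO | Incubation: 1 h reaction at 25 °C, ATP-initiated | Technique: Cy5 fluorescence | Evaluation: Percent inhibition from t60/t0 fluorescence ratio | Benchmarks: Low DMSO, high thioflavine S at 110 µM | Replication: Singlicate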
M18AAP inhibitor: PfM18AAP inhibitors, malaria aminopeptidase, primary screen, biochemical, QFRET, recombinant enzyme | 290,000 compounds, 1.2% hits | inhibition, % at 7.35 µM | H-Glu-NHMec fluorogenic cleavage | M18 aspartyl aminopeptidase (Plasmodium falciparum 3D7);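 active means inhibition above the campaign mean inhibition over all tested compounds plus 3 SD, cut at about 28% in these data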;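 further: 0% = plate median of test compound wells and 100% = 2 mM ZnCl2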
ALR H2O2 inh: inhibitors of human ALR sulfhydryl oxidase, primary screen, biochemical, H2O2 detection, HRP-luminol luminescence, single point; FAD-linked sulfhydryl oxidase ALR (Homo sapiens), P55789; purified ALR, DTT oxidation; inhibition, % (test concentration not listed); 290,000 compounds, 3.8% hits;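 active means mean replicate inhibition above about 79%, with every replicate also reaching it, limit read from the data; inconclusive means only one of the two criteria met; inactive means mean below limit and not every replicate reaching it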
Target sequence (P55789 whole entry, looked up): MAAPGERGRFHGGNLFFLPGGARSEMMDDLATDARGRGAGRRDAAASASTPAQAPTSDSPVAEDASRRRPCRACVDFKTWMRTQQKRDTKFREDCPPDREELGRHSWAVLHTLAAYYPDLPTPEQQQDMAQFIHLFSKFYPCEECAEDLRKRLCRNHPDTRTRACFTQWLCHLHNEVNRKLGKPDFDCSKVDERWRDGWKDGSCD
NS3 hel confirm: HCV NS3 helicase inhibitors, retest, confirmation, biochemical, Cy5 molecular beacon fluorescence, triplicate; shares compounds with HCV NS3 hel inh; NS3 helicase DNA unwinding; inhibition, % at 10.9 µM; 1,600 compounds, 31% hits; AID 1943, 2009;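 active means inhibition above the mean of all tested compounds plus 3 SD, cutoff set per campaign, cut at about 36% in these data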
FID counter trip: compounds displacing fluorescent DNA intercalator, artefact control for HCV NS3 helicase inhibitor project, biochemical, FID fluorescence, triplicate; shares compounds with HCV NS3 hel inh; DNA fluorescent intercalator displacement; inhibition, % at 7.9 µM; 1,600 compounds, 4% hits; AID 1945, 2009; in the data active means inhibition above about 37%;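 further: 0% = vehicle and 100% = reference compound; higher means more displacement of ethidium bromide from the DNA hairpin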
FID counter DR: compounds displacing fluorescent intercalator from DNA, dose response, counter-screen for HCV NS3 helicase inhibitor project, biochemical, fluorescence | AID 2172, 2009 | shares compounds with HCV NS3 hel inh | IC50, µM | 120 tested, under 10 active | fluorescent intercalator displacement from DNA; call rule not given here
Active calls of the source: *; u = inconclusive; x = not tested or not shown.

SMILES | EBNA-1 inhibitor | ZTA DNA inh | HCV core dimer | HCV NS3 hel inh | M18AAP inhibitor | ALR H2O2 inh | NS3 hel confirm | FID counter trip | others
Cc1cccc(NS(=O)(=O)c2nnc(NC(=O)c3ccc(C)c(C)c3)s2)c1 | -4.3 | -6.2 | 13.8 | -2.2 | 6.2 | 33.4 | x | x
N#Cc1c(N2CCCCC2)nc(N)c2c(N)nc3c(c12)CC(CCl)O3 (centres undefined) | 15.1 | -7.0 | -2.0 | 58.0* | 3.6 | -56.6 | -7.4 | 7.0
Cc1ccc(C(=O)CCC(=O)Nc2ccccc2F)cc1 | x | x | x | -13.5 | -10.6 | -1.3 | x | x
COc1ccc2nc3ccccc3nc2c1N | -0.9 | -7.3 | -44.2 | 50.0* | 7.6 | 99.2* | -8.6 | 7.0
CCC1CN(S(=O)(=O)c2cc(-c3cc(C)no3)ccc2OC)c2cc(C)ccc2O1 (centres undefined) | -5.7 | -5.9 | 6.6 | -13.5 | 3.2 | -3.5 | x | x
O=C(C1CCC(=O)N(C2CCCC2)C1)N1CCC(Oc2ccccc2Cl)CC1 (centres undefined) | 3.6 | 5.1 | -2.3 | -6.2 | -9.1 | -3.3 | x | x
Cc1sc2c(c1C)C(=O)NC(c1ccccc1F)N2 (centres undefined) | -0.4 | 7.5 | 8.1 | -0.4 | 11.0 | 28.7 | x | x
C=CCc1cc(C)ccc1OCC(O)CN1CCN(c2ccccc2)CC1 (centres undefined) | -5.2 | 7.2 | 0.2 | -50.7 | -2.0 | 26.5 | x | x
CCCCC(CCC(=O)O)(C(=O)OCC)c1csc(Nc2ccc(OCC)cc2)n1 (centres undefined) | 4.2 | 6.1 | 9.8 | 84.9* | -24.0 | 71.5 | 58.3* | -28.1
CCOCCn1c(N2CCCC2)nc2c1c(=O)n(C)c(=O)n2C | 1.4 | 6.1 | 0.7 | -2.3 | -1.5 | 35.4 | x | x
O=C(Nc1c(C(=O)N2CCN(c3ccccn3)CC2)oc2ccccc12)c1cccc([N+](=O)[O-])c1 | -6.2 | -3.3 | 17.7 | -9.5 | -9.2 | -3.2 | x | x
CC(C)(C)NC(=O)COC(=O)c1ccc(Cl)cc1O | 8.9 | -2.4 | 0.4 | 6.4 | -14.1 | -1.8 | x | x
COc1cccc2c1NC(C(=O)O)C1CC=CC21 (centres undefined) | 20.1 | 37.7* | 45.4 | 58.0* | 10.4 | 81.3* | 93.3* | -1.8
CCc1ccccc1OCC(=O)NC1CCCC1 | x | x | x | 49.5* | -4.5 | x | -0.6 | -6.7
Cc1ccc(S(=O)(=O)N(C)C)cc1NC(=O)COC(=O)c1ccc2c(=O)n3c(nc2c1)CCC3 | 11.2 | 9.1 | 7.8 | x | x | -9.6 | x | x
COc1ccc(C(=O)NC(C)CCn2cccn2)cc1OC1CCN(C(C)C)CC1 (centres undefined) | -6.0 | -13.0 | 5.5 | -2.7 | -5.5 | -1.3 | x | x
CC(C)CNC(=O)COC(=O)c1c2c(nc3ccccc13)/C(=C/c1cccs1)CC2 | 2.8 | -5.7 | 13.2 | 74.4* | 15.3 | -8.8 | -8.3 | -8.5
Cc1cccc(N2C(=O)C(O)=C(C(=O)c3cccs3)C2c2cccc(Oc3ccccc3)c2)n1 (centres undefined) | 13.7 | 3.2 | 31.8 | 79.8* | -10.5 | 97.8* | 113.8* | 17.8 | FID counter DR=>79.4
O=C(CSc1ccccc1)Nc1ccccc1C(=O)O | -1.6 | -6.6 | 0.5 | 3.8 | 14.2 | 35.0 | x | x
